ChEMBL document CHEMBL1821575, “A novel amino-benzosuberone derivative is a picomolar inhibitor of mammalian aminopeptidase N/CD13” (Bioorg Med Chem, 2011)

How the values were obtained:
Aminopeptidase N = target: T1, Aminopeptidase N (Sus scrofa, UniProt P15145); assay: Inhibition of porcine kidney APN using L-leucine-p-nitroanilide as substrate after 30 mins by Dixon plot analysis
T1 sequence (P15145 whole entry): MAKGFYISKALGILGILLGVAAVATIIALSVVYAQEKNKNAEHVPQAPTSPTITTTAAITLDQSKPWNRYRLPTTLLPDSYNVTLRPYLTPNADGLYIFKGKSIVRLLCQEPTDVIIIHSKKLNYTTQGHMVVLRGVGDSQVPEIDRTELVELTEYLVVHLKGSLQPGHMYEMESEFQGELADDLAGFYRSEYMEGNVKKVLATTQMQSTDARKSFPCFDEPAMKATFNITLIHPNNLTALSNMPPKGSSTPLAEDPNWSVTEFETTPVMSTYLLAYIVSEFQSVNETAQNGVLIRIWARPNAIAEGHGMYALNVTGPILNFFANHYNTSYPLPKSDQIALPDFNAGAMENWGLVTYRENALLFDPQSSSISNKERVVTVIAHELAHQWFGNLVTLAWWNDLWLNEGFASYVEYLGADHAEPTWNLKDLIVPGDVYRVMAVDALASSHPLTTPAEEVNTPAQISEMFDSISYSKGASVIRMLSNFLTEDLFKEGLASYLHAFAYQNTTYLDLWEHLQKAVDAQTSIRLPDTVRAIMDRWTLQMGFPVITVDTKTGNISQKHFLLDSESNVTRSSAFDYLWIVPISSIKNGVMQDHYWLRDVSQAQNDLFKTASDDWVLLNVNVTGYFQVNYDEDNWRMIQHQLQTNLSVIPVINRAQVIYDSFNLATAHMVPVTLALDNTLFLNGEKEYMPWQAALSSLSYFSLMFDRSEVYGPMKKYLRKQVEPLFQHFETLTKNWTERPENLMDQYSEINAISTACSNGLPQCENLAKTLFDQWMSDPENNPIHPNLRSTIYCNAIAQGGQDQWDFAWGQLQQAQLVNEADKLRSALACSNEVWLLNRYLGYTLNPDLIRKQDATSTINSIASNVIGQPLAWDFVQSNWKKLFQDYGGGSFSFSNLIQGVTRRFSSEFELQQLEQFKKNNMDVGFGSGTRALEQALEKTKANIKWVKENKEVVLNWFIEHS

Cytosol aminopeptidase = target: T2, Cytosol aminopeptidase (Bos taurus, UniProt P00727); assay: Inhibition of bovine kidney cytosolic leucine aminopeptidase using L-leucine-p-nitroanilide as substrate after 30 mins by Dixon plot analysis
T2 sequence (P00727 whole entry): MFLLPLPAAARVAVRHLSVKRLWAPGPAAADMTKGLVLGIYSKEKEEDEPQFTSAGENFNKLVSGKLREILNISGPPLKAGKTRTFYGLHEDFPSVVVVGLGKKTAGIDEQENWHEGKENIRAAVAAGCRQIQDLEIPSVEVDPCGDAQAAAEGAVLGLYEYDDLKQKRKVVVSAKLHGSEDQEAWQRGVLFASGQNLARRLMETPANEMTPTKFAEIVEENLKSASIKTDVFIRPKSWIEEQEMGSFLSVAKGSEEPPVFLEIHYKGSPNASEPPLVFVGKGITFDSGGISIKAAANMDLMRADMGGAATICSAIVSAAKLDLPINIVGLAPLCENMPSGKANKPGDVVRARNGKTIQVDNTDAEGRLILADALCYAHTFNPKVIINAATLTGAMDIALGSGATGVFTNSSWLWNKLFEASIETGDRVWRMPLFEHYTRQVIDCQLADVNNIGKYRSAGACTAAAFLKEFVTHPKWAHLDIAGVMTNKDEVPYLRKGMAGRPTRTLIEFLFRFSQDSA
Procedure, shortened: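 Cytosolic leucine aminopeptidase, purified by a published procedure, 20 Units per assay in 0.1 M Tris-HCl, 0.1 mM ZnCl2, 5 mM MnCl2, 1 M KCl, pH 8.0, at 30 °C. […] Ki came from Dixon plots of racemates.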

[1] = target: Bacterial leucyl aminopeptidase (Vibrio proteolyticus, UniProt Q01693); assay: Inhibition of Aeromonas proteolytica aminopeptidase using L-leucine-p-nitroanilide as substrate after 30 mins by Dixon plot analysis
Procedure, shortened: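 Commercial Aeromonas proteolytica aminopeptidase, 2 mUnits per assay in 0.05 M Tris-HCl pH 7.5, 30 °C, started by adding enzyme. L-leucine-p-nitroanilide was set at its Km (0.02 mM). Release of p-nitroanilide was read continuously at 405 nm over 30 min for initial velocities. Ki was taken from Dixon plots, with racemic compounds tested up to their solubility limit.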

Chain of Bacterial leucyl aminopeptidase (Q01693 whole entry): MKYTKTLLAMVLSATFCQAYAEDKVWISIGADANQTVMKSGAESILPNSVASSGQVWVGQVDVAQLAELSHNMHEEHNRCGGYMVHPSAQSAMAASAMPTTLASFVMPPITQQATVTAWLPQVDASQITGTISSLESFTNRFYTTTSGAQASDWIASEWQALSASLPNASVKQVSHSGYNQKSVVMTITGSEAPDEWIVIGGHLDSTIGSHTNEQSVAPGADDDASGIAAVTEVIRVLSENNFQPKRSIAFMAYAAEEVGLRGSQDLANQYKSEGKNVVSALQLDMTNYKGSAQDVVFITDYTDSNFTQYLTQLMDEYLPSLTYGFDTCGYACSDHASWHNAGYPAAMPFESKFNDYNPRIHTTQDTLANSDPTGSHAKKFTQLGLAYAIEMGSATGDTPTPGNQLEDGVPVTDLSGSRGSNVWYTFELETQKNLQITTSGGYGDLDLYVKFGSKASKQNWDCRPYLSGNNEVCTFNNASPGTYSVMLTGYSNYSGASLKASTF

| Structure (SMILES) | Ki (Aminopeptidase N) [µM] | Ki (Cytosol aminopeptidase) [µM] | Ki [1] [µM] |
| --- | --- | --- | --- |
| NC1CCc2c(Br)ccc(Br)c2CC1=O (racemic) | 0.006 | > 100 |  |
| NC1CCc2c(Cl)cccc2CC1=O (racemic) |  | > 100 | > 100 |
| NC1CCc2c(-c3ccccc3)ccc(-c3ccccc3)c2CC1=O (racemic) | 0.04 | 50 | > 100 |
| NC1CCc2c(Br)cccc2CC1=O (racemic) |  | > 100 | > 100 |
| NC1CCc2c(Br)ccc(-c3ccccc3)c2CC1=O (racemic) |  | 70 | 39 |

Next, values leading:

| Ki (Aminopeptidase N) [µM] | Ki (Cytosol aminopeptidase) [µM] | Ki [1] [µM] | Structure (SMILES) |
| --- | --- | --- | --- |
| 0.1 | > 100 | > 100 | NC1CCc2ccc3ccccc3c2CC1=O (racemic) |
|  | > 100 | 28 | NC1CCc2cccc(-c3ccccc3)c2CC1=O (racemic) |
| 0.04 | > 100 | > 100 | NC1CCc2c(ccc3ccccc23)CC1=O (racemic) |
|  | > 100 | > 100 | NC1CCc2c(cccc2-c2ccccc2)CC1=O (racemic) |
| 0.07 | > 100 | > 100 | NC1CCc2c(-c3ccccc3)ccc(Br)c2CC1=O (racemic) |
|  | > 100 | 213 | NC1CCc2cccc(Br)c2CC1=O (racemic) |
|  | > 100 | 900 | NC1CCc2ccccc2CC1=O (racemic) |
